# Reference: ChEMBL document CHEMBL1125028, “Resolved pyrrolidine, piperidine, and perhydroazepine analogues of the muscarinic agent N-methyl-N-(1-methyl-4-pyrrolidino-2-butynyl)acetamide” (J Med Chem, 1990)
# Legend:
# Cavia porcellus [1] = organism: Cavia porcellus; assay: Maximum contractile response in guinea pig ileum relative to that elicited by carbachol was determined; format: functional
# In short: (§1)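 Guinea pig ileum in Tyrode solution (pH 7.4) with 0.3 mM hexamethonium, 37 °C; isotonic contractions recorded at 1 g tension. Cumulative concentration-response curves built with agonist concentration stepped by a factor of 2.15. Maximal response expressed relative to carbachol. Antagonism tested at no fewer than four antagonist concentrations. Means ± SE over the number of ileal preparations.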
# [2] = target: Muscarinic acetylcholine receptor; assay: Compound was tested for its potency against Muscarinic acetylcholine receptor in guinea pig ileum; format: functional, tissue-based, Cavia porcellus
# [3] = target: Muscarinic acetylcholine receptor; assay: (§2) Dissociation constant towards Muscarinic acetylcholine receptor in guinea pig ileum; format: tissue-based, Cavia porcellus
# Cavia porcellus [4] = organism: Cavia porcellus; assay: Slope of schild plot in guinea pig ileum was determined; format: functional; in short: as §1
# [5] = Inhibition of specific binding of [3H]NMS to Muscarinic acetylcholine receptor in rat cerebral cortex by using competitive binding assay; format: tissue-based
# In short: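 Male Sprague–Dawley rat (200–300 g) cortex homogenized in 50 mM Na/K phosphate pH 7.4, spun 30000g 10 min, resuspended at 10 mg wet tissue/mL. Incubated with 0.3 nM (-)-[3H]NMS and test ligand, 30 min at 30 °C; filtration assay. […] IC50 by one-site nonlinear fit, converted to Ki by Cheng–Prusoff. Three determinations in triplicate.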
# [6] = target: Muscarinic acetylcholine receptor; assay: as §2; format: tissue-based, Cavia porcellus; in short: as §1; remark: listed apart in the source
EC50 [2] [µM],Kd [3] [µM],Ki [5] [µM],Kd [6] [µM],Structure (SMILES),Emax (Cavia porcellus [1]),Slope of Schild plot (Cavia porcellus [4])
0.094,0.2,,,CC(=O)N(C)[C@H](C)C#CCN1CCCC1,0.83,
,6.32,1.48,,CC(=O)N1CCCC[C@H]1C#CCN1CCCC1,,0.99
,1.16,0.41,,CC(=O)N1CCC[C@@H]1C#CCN1CCCC1,0,1.05
,0.161,0.042,,CC(=O)N1CCCCC[C@@H]1C#CCN1CCCC1,0,1.27
,0.08,0.016,,CC(=O)N1CCCC[C@@H]1C#CCN1CCCC1,,0.86
,7.85,2.07,,CC(=O)N1CCCCC[C@H]1C#CCN1CCCC1,0,1.17
,3.23,,,CC(=O)N(C)[C@@H](C)C#CCN1CCCC1,,
,16.01,5.16,,CC(=O)N1CCC[C@H]1C#CCN1CCCC1,0,0.8
,3.55,1.23,,CC(=O)N1CCCCCC1C#CC[N+](C)(C)C (racemic),,1.03
,0.097,0.044,,CC(=O)N1CCCCC1C#CCN1CCCC1 (racemic),0,0.88
2.8,,0.75,,CC(=O)N1CCCCC1C#CC[N+](C)(C)C (racemic),0.75,
,7,2.9,,CC(=O)N1CCCCCC1C#CCN(C)C (racemic),0,1.1
,8.3,2.26,,CC(=O)N1CCCCC1C#CCN(C)C (racemic),0,0.9
,1.4,0.67,,CC(=O)N1CCCC1C#CCN1CCCC1 (racemic),0,0.9
7.5,,6.1,49.5,CC(=O)N1CCCC1C#CC[N+](C)(C)C (racemic),0.8,
,125,25.4,,CC(=O)N1CCCC1C#CCN(C)C (racemic),0,
,0.11,0.082,,CC(=O)N1CCCCCC1C#CCN1CCCC1 (racemic),0,1.17
,,,,C[N+](C)(C)CCOC(N)=O.[Cl-] [CARBACHOL],1,
